Source: PubChem BioAssay (several laboratories)
A selection: hits, their analogues and other compounds. The true share with any hit is near 1.3%.
PTPN22 act – LYP (human) phosphatase activation; hit rate 0.11% among 96,000; Q9Y2R2; activation, % at 2 µM; recombinant LYP, DiFMUP fluorescence; 0 = plate median, 100 = signal doubled;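 active = activation at 2 µM above a set limit, the mean plus 5 SD, cut at about 37% in these data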
Target sequence (Q9Y2R2 whole entry, looked up): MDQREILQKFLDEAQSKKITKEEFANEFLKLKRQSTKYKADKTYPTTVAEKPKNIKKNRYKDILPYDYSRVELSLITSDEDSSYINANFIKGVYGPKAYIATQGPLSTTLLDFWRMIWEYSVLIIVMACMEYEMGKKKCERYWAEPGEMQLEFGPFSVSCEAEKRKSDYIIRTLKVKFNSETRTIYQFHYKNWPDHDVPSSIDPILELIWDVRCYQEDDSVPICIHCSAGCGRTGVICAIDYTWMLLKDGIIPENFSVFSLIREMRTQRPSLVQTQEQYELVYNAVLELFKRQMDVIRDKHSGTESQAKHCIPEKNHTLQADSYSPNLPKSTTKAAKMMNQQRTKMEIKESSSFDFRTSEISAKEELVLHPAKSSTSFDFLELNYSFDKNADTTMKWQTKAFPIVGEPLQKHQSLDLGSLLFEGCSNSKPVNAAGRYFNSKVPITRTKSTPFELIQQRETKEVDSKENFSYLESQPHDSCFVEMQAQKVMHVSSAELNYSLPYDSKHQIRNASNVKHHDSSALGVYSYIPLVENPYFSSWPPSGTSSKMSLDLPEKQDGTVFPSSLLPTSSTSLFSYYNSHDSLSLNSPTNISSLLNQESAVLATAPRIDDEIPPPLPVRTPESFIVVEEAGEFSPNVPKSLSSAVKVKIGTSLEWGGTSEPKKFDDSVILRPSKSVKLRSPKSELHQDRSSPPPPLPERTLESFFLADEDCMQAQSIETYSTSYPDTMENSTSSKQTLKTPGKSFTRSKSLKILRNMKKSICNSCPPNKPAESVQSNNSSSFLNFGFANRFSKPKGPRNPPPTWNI
Rev-RRE block – inhibitors of HIV-1 Rev-RRE RNA interaction. AID 704. inhibition, % at 8 µM. hit rate 0.79% among 97,000. Rev peptide-RRE RNA binding, FRET. P05866;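 active = inhibition above the screen-wide mean plus 3 SD, cut at about 35% in these data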;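 also: 0% = median DMSO wells and 100% = median Neomycin B control wells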
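Assay system: labelled RRE RNA duplex and labelled Rev peptide / Medium: HEPES pH 7.5 salt buffer with EDTA / Reagent: labelled Rev peptide / Schedule: 5 + 15 min at 25 °C / Signal: FRET, excitation 480 nm, emission 540 nm donor and 671 nm acceptor / Benchmarks: DMSO and neomycin B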
LYP inh 2 – LYP (human) phosphatase inhibition | Q9Y2R2 | recombinant LYP catalytic domain, DiFMUP fluorescence | inhibition, % at 2 µM | hit rate 0.21% among 96,000 | AID 640;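 active = inhibition at 2 µM at or above a set limit, the screen mean plus 3 SD, cut at about 24% in these data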;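 also: 0% = DMSO with enzyme and 100% = enzyme fully blocked by orthovanadate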
EphB4 antag – antagonists of human EphB4-ephrin-B2 interaction; P54760; EphB4 LBD / TNYL-RAW-Alexa532 peptide, fluorescence polarization; inhibition, % at 7 µM; hit rate 0.15% among 97,000;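 active = inhibition above the screen-wide mean inhibition plus 3 SD, cut at about 15% in these data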;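 also: 0% = DMSO wells and 100% = excess unlabeled TNYL-RAW peptide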
An asterisk follows results filed as active; . = not tested or not shown; [ ] = remark or other dose.

SMILES	PTPN22 act	Rev-RRE block	LYP inh 2	EphB4 antag
CC(C)(C)n1nc2c(c1NC(=O)c1cccc(C(F)(F)F)c1)CS(=O)C2 (configuration not stated)	11	4	-11	-2
Cc1ccc(N(c2ncnc(N)c2[N+](=O)[O-])C2CCCCC2)cc1	5	6	0	0
O=C1c2cccc3c(N4CCCCC4)ccc(c23)C(=O)N1c1ccc(Cl)cn1	6	121*[fluorescence artefact?]	-4	-4
COC(=O)c1ccc2c(c1)C(C)(C)C(/C=C/c1ccccc1O)=[N+]2C	3	79*[fluorescence artefact?]	-6	-52
COc1ccc2cc(CN(Cc3ccco3)Cc3nnnn3C3CCCCC3)c(=O)[nH]c2c1	-7	6	5	1
Cc1cc(-c2ccccc2)nc2[n+]1CCN2C	-7	11	8	4
CCOc1ccc(C2C=C(c3ccc(C)cc3)Nc3nnnn32)cc1 (configuration not stated)	6	39*	-8	0
COc1ccc(C2C(C(C)=O)=C(C)N=c3s/c(=C/c4ccc5c(c4)OCO5)c(=O)n32)cc1 (configuration not stated)	-6	44*	9	-1
CCCCCCN1C=CC(=C/C=C(\C#N)C(=O)OCC)C=C1	-6	139*[fluorescence artefact?]	2	-1
O=C(NCc1ccc(Cl)cc1)c1ccccc1Oc1ccccc1	3	16	2	10
CC(=O)[C@H]1[C@@H]2C(=O)N(c3cccc(Cl)c3)C(=O)[C@@H]2[C@H]2c3ccccc3C=CN21	-12	60*	10	-1
CC(NC(=O)C1CCCN(C(=O)N(C)C)C1)c1ccccc1 (configuration not stated)	0	8	1	-1
CCN(CC)c1ccc2c(c1)oc(=O)c1c(Cl)cc(=O)oc12	4	129*[fluorescence artefact?]	-4	2
CC1CCN(Cc2ccc(NC(=O)CC3Oc4ccccc4NC3=O)cc2)CC1 (configuration not stated)	3	4	-6	5
CCC(=O)N1CCc2cc(Br)cc(S(=O)(=O)CC(=O)OC)c21	6	2	-6	-5
CCOc1ccc(NC(=O)c2ccccc2OCC(=O)c2ccc(C)cc2)cc1	2	13	-5	-2
O=C1N/C(=C\c2ccc(O)cc2)C(=O)c2ccccc21	2	69*	0	5
CCCCN(C(=O)CSc1nnc(Nc2ccc(C)c(C)c2)s1)c1c(N)n(Cc2ccccc2)c(=O)[nH]c1=O	-25	10	26*	0
CCCNc1c(F)c(F)c2c(C)c3ccccc3nc2c1F	-2	121*[fluorescence artefact?]	7	-5
Nc1nc(N)c2sc3nc(C(F)(F)F)cc(C(F)(F)F)c3c2n1	-2	37*	1	4
Cc1ccc2[nH]c3c(c2c1)CN(C(=O)CN1CCSCC1)CC3	-2	36*	1	2
Oc1ccc2ccccc2c1C=NC12CN3CCN(CN(C3)C1)C2	-10	7	8	-1
C=CCSc1nc(C)c2cc(C)cc(C)c2n1	-11	13	13	-2
CCCN1CCC2(CC1)C(C#N)=C(N)Oc1c2sc2nc(C)cc(C)c12	-2	50*	7	4
CCSc1ccccc1C(=O)NCc1ccc2c(c1)OCO2	-4	0	2	2
SMILES	PTPN22 act	Rev-RRE block	LYP inh 2	EphB4 antag
Cc1cc(F)c(F)c(C(=O)N2CCN(C)CC2)c1Cl	5	7	-6	-6
CC(NC(=O)COC(=O)c1cn(-c2ccccc2)nc1-c1cccs1)c1ccccc1 (configuration not stated)	4	-6	-4	-6
COc1cc(N2CCCC2)c(OC)cc1/C=C(/C#N)c1ccc(F)cc1	6	95*[fluorescence artefact?]	-6	-1
Cc1ccc(/C=C2\CCC3=C2OC(N)=C(C#N)C3c2ccc(C)cc2)cc1 (configuration not stated)	-4	138*[fluorescence artefact?]	6	-3
COc1ccc(-c2c[n+]3c4n2CCCCC4=C(c2ccc(Br)cc2)C3)cc1	-2	16	1	0
CCn1c2ccccc2c2cc(N)ccc21	3	57*	-4	0
O=C1C2C3C=CC(C3)C2C(=O)N1CCc1ccccc1 (configuration not stated)	-11	8	11	0
Cc1ccc(C=Nc2ccc(N(C)C)cc2)o1	-1	-15	0	-2
O=[n+]1c2c(n([O-])c3cc(F)c(N4CCCC4)cc31)CCC2	-2	66*[fluorescence artefact?]	5	6
O=C(CSc1ncn[nH]1)Nc1ccccc1Sc1ccccc1	-3	-2	4	-2
O=C(c1ccc2c(c1)OCO2)N(c1ccccc1)C1C=CS(=O)(=O)C1 (configuration not stated)	-9	5	9	4
CCOC(=O)N1CCC(n2c(SCC(=O)NCc3ccccc3)nc3ccccc3c2=O)CC1	-6	2	4	16*
CCCn1c(NC(=O)C2COc3ccccc3O2)nc2ccccc21 (configuration not stated)	3	8	-5	17*
S=c1[nH]nc(CSc2nc3ccccc3s2)n1C1CCCCC1	-8	-2	11	5
O=C(Nc1ccncc1)C1COc2ccccc2O1 (configuration not stated)	32	3	-35	-8
COc1ccc2cc(C3(C)NC(=O)NC3=O)ccc2c1 (configuration not stated)	0	37*	-3	1
CCn1c(SCc2nc3sc(C(=O)O)c(C)c3c(=O)[nH]2)nc2ccccc21	5	60*	-7	5
CCCCCCc1cc2cc(-c3nnc(-c4ccccc4OC)o3)c(=O)oc2cc1O	-46	143*[fluorescence artefact?]	46*	2
O=C1c2ccccc2-c2onc3ccc(Oc4ccccc4)c1c23	-8	64*	9	1
Cc1oc2c(c1C(=O)Nc1ccc(C(=O)O)cc1)CCCC2	4	2	-2	8
CCOC(=O)C1=C(C)N=c2s/c(=C\c3cccn3C)c(=O)n2C1c1cccc(OC)c1OC (configuration not stated)	-5	88*[fluorescence artefact?]	8	5
COC(=O)c1ccc(NC(=O)C2CCCCC2C(=O)O)cc1 (configuration not stated)	-5	7	10	0
CCOC(=O)c1sc(N)c(C#N)c1COC(=O)CNC(=O)c1cc(OC)c(OC)c(OC)c1	-3	53*	2	-2
CCOC(=O)c1sc(NS(=O)(=O)c2ccccc2Cl)nc1C	14	1	-12	3
Cc1[nH]n(-c2ccccc2)c(=O)c1C1(C(F)(F)F)C(=O)N(c2ccccc2)C2=C1C(=O)CC(C)(C)C2 (configuration not stated)	6	-5	-8	-4
Clc1ccc(-c2cn3cccnc3n2)cc1Cl	9	39*	-11	-1
CCOc1ccc2cc(/C=C/C(=O)c3ccco3)c(Cl)nc2c1	3	53*	-3	2
